Active and inactive are the calls of the source. The calls are words filed in the database; no cut-off is given here.
Legend:
[1] = tested on: Caenorhabditis elegans; assay: Effect on skn-1 mRNA expression in Caenorhabditis elegans CL4176 at 50 uM by qRT-PCR analysis; type: functional
Procedure, shortened: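 CL4176 qRT-PCR of skn-1 or sod-3. RNA extracted with Trizol, EvaGreen qRT-PCR run for 40 cycles (95 °C 5 s, 60 °C 5 s). Normalized to ama-1 by the 2^−ΔΔCt method. Three independent RNA/cDNA preparations, run in triplicate.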

[2] = Solubility of the compound in water; type: physicochemical
[3] = Inhibition of Zn2+ induced amyloid beta (1 to 40) aggregation assessed as reduction in fluorescence intensity at 20 uM preincubated for 5 mins in presence of ZnCl2 followed by compound addition addition and incubated for 24 hrs by Thioflavin T based fluorometric assay
Procedure, shortened: (§1)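 Aβ40 (20 µM) preincubated with CuCl2 or ZnCl2 (20 µM) for 5 min at room temperature. Compound (20 µM) added, incubated 37 °C for 24 h. ThT (5 µM) added, fluorescence read at ex 450/em 485 nm. Mean ± S.D. of at least three independent experiments.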

[4] = Inhibition of Zn2+ induced amyloid beta (1 to 42) aggregation assessed as reduction in fibril formation incubated for 24 hrs in presence of Zn2+ by Thioflavin T based fluorometric assay
Procedure, shortened: (§2)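 Aβ42 (20 µM) mixed with compound (0.1–100 µM), with or without Zn2+ (20 µM), in Tris-HCl pH 7.4, incubated at 37 °C for 24 h. ThT (5 µM) added, fluorescence read at ex 450/em 485 nm.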

[5] = Disaggregation of Zn2+ induced fibrils of amyloid beta (1 to 40) assessed as appearance of small soluble fragments at 0.1 to 100 uM incubated for 24 hrs uranyl acetate staining-based by TEM analysis; details: dose microM 0.1-100, time 24.0 hrs
[6] = target: T1, Amyloid-beta precursor protein (Homo sapiens, UniProt P05067); assay: Inhibition of self-induced aggregation amyloid beta (1 to 42) (unknown origin) assessed as reduction in fibril formation incubated for 24 hrs by Thioflavin T based fluorometric assay; procedure, shortened: as §2
[7] = Inhibition of Cu2+ induced amyloid beta (1 to 40) aggregation assessed as reduction in fluorescence intensity at 20 uM preincubated for 5 mins in presence of CuCl2 followed by compound addition addition and incubated for 24 hrs by Thioflavin T based fluorometric assay; procedure, shortened: as §1
[8] = target: T1, Amyloid-beta precursor protein; assay: Inhibition of self-induced amyloid beta (1 to 42) (unknown origin) aggregation assessed as decrease in negative band ellipticity and shift around 230 nm resulting in inhibition of beta-sheets formation at 80 uM incubated for 24 hrs by circular dichroism spectroscopy
Procedure, shortened: (§3)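 CD spectra taken on Aβ42 (40 µM). Metal ion (ZnCl2 or CuCl2, 40 µM) was preincubated 5 min at room temperature where present, then compound (80 µM) was added and incubated at 37 °C for 24 h. Spectra recorded 190–270 nm in a 1.0 cm quartz cell, bandwidth 0.1 nm, response time 10 s.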

[9] = target: T1, Amyloid-beta precursor protein; assay: Inhibition of self-induced amyloid beta (1 to 42) (unknown origin) aggregation assessed as decrease in negative band ellipticity and shift around 230 nm resulting in modulation of amyloid beta (1 to 42) conformation at 80 uM incubated for 24 hrs by circular dichroism spectroscopy; procedure, shortened: as §3
[10] = Inhibition of Zn2+ induced amyloid beta (1 to 40) aggregation assessed as appearance of granule like species at 0.1 to 100 uM incubated for 24 hrs uranyl acetate staining-based by TEM analysis; details: dose microM 0.1-100, time 24.0 hrs
[11] = Inhibition of Cu2+ induced amyloid beta (1 to 40) aggregation assessed as appearance of granule like species at 0.1 to 100 uM incubated for 24 hrs uranyl acetate staining-based by TEM analysis; details: dose microM 0.1-100, time 24.0 hrs
[12] = Disaggregation of Cu2+ induced fibrils of amyloid beta (1 to 40) assessed as appearance of small soluble fragments at 0.1 to 100 uM incubated for 24 hrs uranyl acetate staining-based by TEM analysis; details: dose microM 0.1-100, time 24.0 hrs
[13] = tested on: PC-12; assay: Cytotoxicity against rat PC-12 cells assessed as reduction in cell viability at 100 uM measured after 48 hrs by MTT assay relative to control; type: cell-based; details: pc-12, 48 h
Procedure, shortened: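 PC12 cells differentiated with NGF, then cultured overnight in RPMI-1640 with 10% FBS at 37 °C, 5% CO2. MTT assay with formazan absorbance at 570 nm. Viability = (OD test − blank)/(OD control − blank) × 100%, mean of three replicates.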

[14] = target: T1, Amyloid-beta precursor protein; assay: Inhibition of amyloid beta (1 to 42)-induced paralysis in transgenic Caenorhabditis elegans CL4176 expressing human amyloid beta (1 to 42) assessed as paralyzed worms at 50 uM treated for 49 hrs at 25 degreeC by microscopic analysis (reference value: 87 %); design: scale not given: the % may be the effect or the level left
[15] = target: T1, Amyloid-beta precursor protein; assay: Inhibition of amyloid beta (1 to 42)-induced paralysis in transgenic Caenorhabditis elegans CL4176 expressing human amyloid beta (1 to 42) assessed as paralyzed worms at 100 uM treated for 49 hrs at 25 degreeC by microscopic analysis (reference value: 87 %); design: scale not given: the % may be the effect or the level left
[16] = target: T1, Amyloid-beta precursor protein; assay: Inhibition of amyloid beta (1 to 42)-induced paralysis in transgenic Caenorhabditis elegans CL4176 expressing human amyloid beta (1 to 42) assessed as paralyzed worms at 200 uM treated for 49 hrs at 25 degreeC by microscopic analysis (reference value: 87 %); design: scale not given: the % may be the effect or the level left
[17] = target: T1, Amyloid-beta precursor protein; assay: Inhibition of amyloid beta (1 to 42)-induced paralysis in transgenic Caenorhabditis elegans GMC101 expressing human amyloid beta (1 to 42) assessed as paralyzed worms at 50 uM measured after 92 hrs by microscopic analysis relative to control; design: scale not given: the % may be the effect or the level left
[18] = target: T1, Amyloid-beta precursor protein; assay: Inhibition of amyloid beta (1 to 42)-induced paralysis in transgenic Caenorhabditis elegans GMC101 expressing human amyloid beta (1 to 42) assessed as paralyzed worms at 100 uM measured after 92 hrs by microscopic analysis relative to control; design: scale not given: the % may be the effect or the level left
[19] = target: T1, Amyloid-beta precursor protein; assay: Inhibition of amyloid beta (1 to 42)-induced paralysis in transgenic Caenorhabditis elegans GMC101 expressing human amyloid beta (1 to 42) assessed as paralyzed worms at 200 uM measured after 92 hrs by microscopic analysis relative to control; design: scale not given: the % may be the effect or the level left
[20] = target: T1, Amyloid-beta precursor protein; assay: Inhibition of amyloid beta (1 to 42)-induced paralysis in transgenic Caenorhabditis elegans CL4176 L3 expressing human amyloid beta (1 to 42) assessed as roller movement of worms by microscopic analysis
[21] = target: T1, Amyloid-beta precursor protein; assay: Inhibition of amyloid beta (1 to 42)-induced paralysis in transgenic Caenorhabditis elegans GMC101 L3 expressing human amyloid beta (1 to 42) assessed as reduction in fluorescence intensity at 50 uM incubated for 2 days by fluorescence based confocal microscopic analysis relative to control; details: time 2.0 day
Procedure, shortened: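 GMC101 L3 worms kept on compound plates (50, 100 µM) at 25 °C for 2 days, mounted on 2% agarose pads. GFP imaged by confocal microscopy at ex 488/em 500–530 nm and intensity quantified. Two experiments, 15 worms per group.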

T1 sequence (P05067 whole entry): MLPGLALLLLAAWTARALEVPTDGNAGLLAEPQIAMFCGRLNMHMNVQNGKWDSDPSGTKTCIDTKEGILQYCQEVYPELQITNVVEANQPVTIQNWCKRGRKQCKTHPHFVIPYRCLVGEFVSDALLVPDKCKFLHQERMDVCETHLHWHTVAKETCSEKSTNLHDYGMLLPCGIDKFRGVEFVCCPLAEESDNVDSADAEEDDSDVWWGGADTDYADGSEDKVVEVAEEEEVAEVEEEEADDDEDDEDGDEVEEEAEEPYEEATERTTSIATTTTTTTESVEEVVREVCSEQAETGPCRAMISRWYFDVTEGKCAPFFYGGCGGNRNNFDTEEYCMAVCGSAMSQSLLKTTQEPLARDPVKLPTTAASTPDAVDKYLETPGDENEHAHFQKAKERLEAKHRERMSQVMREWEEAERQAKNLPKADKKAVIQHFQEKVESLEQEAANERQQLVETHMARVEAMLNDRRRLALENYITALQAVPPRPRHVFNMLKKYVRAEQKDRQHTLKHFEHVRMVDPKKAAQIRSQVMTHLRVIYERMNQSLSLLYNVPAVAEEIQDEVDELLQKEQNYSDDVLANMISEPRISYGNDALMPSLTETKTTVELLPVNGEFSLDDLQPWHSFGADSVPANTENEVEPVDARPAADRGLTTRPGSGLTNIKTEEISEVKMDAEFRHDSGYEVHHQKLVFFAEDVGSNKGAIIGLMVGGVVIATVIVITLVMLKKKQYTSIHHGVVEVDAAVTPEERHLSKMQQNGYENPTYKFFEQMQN

Oc1cc(CN(Cc2ccccn2)Cc2ccccn2)cc(C[P+](c2ccccc2)(c2ccccc2)c2ccccc2)c1.[Br-]
Activity [1]: inactive
solubility [2]: Insoluble
inhibition [3]: Active
IC50 [4]: 27.4 µM
inhibition [4]: Dose-dependent effect
Activity [5]: Active
IC50 [6]: 12.5 µM
inhibition [6]: Dose-dependent effect
inhibition [7]: Active
inhibition [8]: Active
inhibition [9]: Active
inhibition [10]: Active
inhibition [11]: Active
Activity [12]: Active
Activity [13]: 80.5%
Activity [14]: 74%
Activity [15]: 66%
Activity [16]: 35%
Activity [17]: 74%
Activity [18]: 66%
Activity [19]: 35%
Activity [20]: Active
inhibition [21]: 43%

— ChEMBL document CHEMBL4665634, “Inhibiting Aβ toxicity in Alzheimer's disease by a pyridine amine derivative” (Eur J Med Chem, 2019)
